One test concerns the target T1, Prostaglandin G/H synthase 1 (Homo sapiens, UniProt P23219). Description: In vitro average percent Inhibition of Prostaglandin G/H synthase 1 (COX-1) at a concentration of 100 uM in human whole blood by human whole blood assay. The class given is tissue-based.
Conditions: not given
T1 sequence (P23219 whole entry): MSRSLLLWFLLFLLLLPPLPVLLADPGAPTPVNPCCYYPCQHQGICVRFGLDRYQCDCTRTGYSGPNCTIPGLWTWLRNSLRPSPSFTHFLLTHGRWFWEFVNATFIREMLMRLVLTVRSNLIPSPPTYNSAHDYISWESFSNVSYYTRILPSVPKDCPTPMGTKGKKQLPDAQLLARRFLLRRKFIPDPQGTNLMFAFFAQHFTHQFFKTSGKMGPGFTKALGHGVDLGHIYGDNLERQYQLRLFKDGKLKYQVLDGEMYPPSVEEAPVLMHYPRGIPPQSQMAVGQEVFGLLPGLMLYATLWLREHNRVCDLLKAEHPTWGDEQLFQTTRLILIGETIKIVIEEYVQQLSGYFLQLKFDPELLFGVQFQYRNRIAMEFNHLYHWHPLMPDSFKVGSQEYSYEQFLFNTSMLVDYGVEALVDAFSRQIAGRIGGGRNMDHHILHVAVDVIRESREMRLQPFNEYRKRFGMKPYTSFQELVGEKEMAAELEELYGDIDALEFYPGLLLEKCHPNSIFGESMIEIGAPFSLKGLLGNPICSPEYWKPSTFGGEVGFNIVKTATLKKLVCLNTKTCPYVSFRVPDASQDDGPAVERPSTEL
One may read the inhibition as how much of the control response was suppressed. Compound `CS(=O)(=O)c1ccc(C2=C(c3ccccc3)C(=O)OC2)cc1` gave an inhibition of 75%.

The compound `CS(=O)(=O)c1ccc(-c2cc3c(cc2C(=O)c2ccccc2)OCO3)cc1` had an inhibition of 75%.

As to `Cc1ccc(Cc2cc3c(cc2-c2ccc(S(C)(=O)=O)cc2)OCO3)cc1`, the inhibition came out at 45%.

`CS(=O)(=O)c1ccc(-c2cc3c(cc2Cc2cccnc2)OCO3)cc1`: the inhibition was 35%.

The target in another test is T2, Prostaglandin G/H synthase 2 (Homo sapiens) (UniProt P35354).
T2 sequence (whole entry): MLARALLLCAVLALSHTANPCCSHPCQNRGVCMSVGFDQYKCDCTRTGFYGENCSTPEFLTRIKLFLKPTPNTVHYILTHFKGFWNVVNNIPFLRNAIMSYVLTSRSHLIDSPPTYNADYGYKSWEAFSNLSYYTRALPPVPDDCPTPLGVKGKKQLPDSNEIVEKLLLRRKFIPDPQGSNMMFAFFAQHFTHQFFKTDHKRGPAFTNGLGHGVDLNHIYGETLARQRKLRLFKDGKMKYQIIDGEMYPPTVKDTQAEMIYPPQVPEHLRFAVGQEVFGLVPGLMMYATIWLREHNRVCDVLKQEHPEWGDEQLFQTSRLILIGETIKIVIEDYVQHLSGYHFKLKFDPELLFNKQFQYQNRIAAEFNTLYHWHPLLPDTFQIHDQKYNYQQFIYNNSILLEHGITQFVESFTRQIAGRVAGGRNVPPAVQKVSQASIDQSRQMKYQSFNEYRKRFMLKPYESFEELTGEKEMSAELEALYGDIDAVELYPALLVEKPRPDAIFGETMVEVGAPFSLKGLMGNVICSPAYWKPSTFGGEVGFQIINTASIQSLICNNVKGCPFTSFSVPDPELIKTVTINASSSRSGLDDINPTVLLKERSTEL
As to conditions: at 10 µM.
As for `CS(=O)(=O)c1ccc(-c2cc3c(cc2C=C2CCCC2)OCO3)cc1`, the inhibition worked out at 90%.

Compound `CS(=O)(=O)c1ccc(-c2cc3c(cc2CC2CCCCC2)OCO3)cc1` showed an inhibition of 100%.

Consider `NS(=O)(=O)c1ccc(-c2cc3c(cc2Cc2ccccc2)OCO3)cc1`, for which the inhibition came out at 90%.

The compound `CS(=O)(=O)c1ccc(-c2cc3c(cc2C(=O)c2ccccc2)OCO3)cc1` showed an inhibition of 90%.

Consider `Cc1ccc(Cc2cc3c(cc2-c2ccc(S(C)(=O)=O)cc2)OCO3)cc1`, for which the inhibition came to 80%.

As for `CS(=O)(=O)c1ccc(-c2cc3c(cc2Cc2cccnc2)OCO3)cc1`, the inhibition was determined as 65%.

As for `Cc1cccc(C(=O)c2cc3c(cc2-c2ccc(S(C)(=O)=O)cc2)OCO3)c1`, the inhibition was found to be 40%.

`CS(=O)(=O)c1ccc(-c2cc3c(cc2CN2CCCCC2=O)OCO3)cc1`: the inhibition was determined as 90%.

In turn, `CS(=O)(=O)c1ccc(-c2cc3c(cc2Cc2cc(F)cc(F)c2)OCO3)cc1` had an inhibition of 90%.

The compound `CS(=O)(=O)c1ccc(-c2cc3c(cc2C(=O)c2cnccc2Br)OCO3)cc1` had an inhibition of 0%.

Compound `CS(=O)(=O)c1ccc(-c2cc3c(cc2CC2CCCC2)OCO3)cc1` gave an inhibition of 70%.

The next test addresses T1, Prostaglandin G/H synthase 1. Nature of the test: Compound was tested for the inhibition of recombinant human Prostaglandin G/H synthase 1 (COX-1).
Conditions: not given
What is called IC50 is the midpoint of a concentration-inhibition curve. In the case of `NS(=O)(=O)c1ccc(-c2cc3c(cc2Cc2ccccc2)OCO3)cc1`, the IC50 was found to be 25 µM.

For a further test, the target named is T3, Prostaglandin G/H synthase 2 (Homo sapiens, UniProt P35354).
T3 sequence (P35354 whole entry): T2 sequence (whole entry)
Description: Compound was tested for the inhibition of recombinant human Prostaglandin G/H synthase 2 (COX-2).
Conditions: not given
As for `NS(=O)(=O)c1ccc(-c2cc3c(cc2Cc2ccccc2)OCO3)cc1`, the half-inhibitory concentration (IC50) came out at 0.05 µM.

The target in a further test is T1, Prostaglandin G/H synthase 1. Description: In vitro average percent inhibition of human prostaglandin G/H synthase 1 (COX-1) at a concentration of 100 uM.
Conditions: not given
Summed up: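 Supplied recombinant human COX-1 (5 units) preincubated 2 min at 25 °C in 0.1 M Tris-HCl pH 8.0 with 5 mM EDTA, 2 mM phenol and heme; compound or DMSO added, 20 min at 25 °C; started with 10 mM arachidonic acid stock, 2 min at 37 °C; stopped with HCl, SnCl2 reduction; prostaglandins by EIA; percent inhibition versus solvent control.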
Turning to `CS(=O)(=O)c1ccc(-c2cc3c(cc2C=C2CCCC2)OCO3)cc1`, the inhibition stood at 70%.

`CS(=O)(=O)c1ccc(-c2cc3c(cc2CC2CCCCC2)OCO3)cc1` returned an inhibition of 50%.

In the case of `CS(=O)(=O)c1ccc(-c2cc3c(cc2CN2CCCCC2=O)OCO3)cc1`, the inhibition came out at 50%.

The target of the next test is T2, Prostaglandin G/H synthase 2 (Homo sapiens). As to conditions: Blood; at 1 µM.
On to `CS(=O)(=O)c1ccc(C2=C(c3ccccc3)C(=O)OC2)cc1`, for which the inhibition was 75%.

Consider `CS(=O)(=O)c1ccc(-c2cc3c(cc2C(=O)c2ccccc2)OCO3)cc1`, for which the inhibition is 25%.

`Cc1ccc(Cc2cc3c(cc2-c2ccc(S(C)(=O)=O)cc2)OCO3)cc1` returned an inhibition of 0%.

The compound `CS(=O)(=O)c1ccc(-c2cc3c(cc2Cc2cccnc2)OCO3)cc1` showed an inhibition of 15%.

Regarding `Cc1cccc(C(=O)c2cc3c(cc2-c2ccc(S(C)(=O)=O)cc2)OCO3)c1`, the inhibition was 40%.

The compound `CS(=O)(=O)c1ccc(-c2cc3c(cc2Cc2cc(F)cc(F)c2)OCO3)cc1` had an inhibition of 15%.

Another test has as its target T1, Prostaglandin G/H synthase 1. Nature of the test: In vitro average percent Inhibition of inhibition of Prostaglandin G/H synthase 1 (COX-1) at a concentration of 100 uM in human whole blood by human whole blood assay. In kind it is tissue-based.
Conditions: not given
`CS(=O)(=O)c1ccc(-c2cc3c(cc2Cc2cc(F)cc(F)c2)OCO3)cc1` returned an inhibition of 70%.

The target is the same in another test. Nature of the test: In vitro average percent uM in human whole blood by human whole blood assay. In kind it is tissue-based. As to conditions: concentration not given here.
In turn, `Cc1cccc(C(=O)c2cc3c(cc2-c2ccc(S(C)(=O)=O)cc2)OCO3)c1` came in with an inhibition of 95%.

For the next test, the target named is T2, Prostaglandin G/H synthase 2 (Homo sapiens). As to conditions: Blood; at 10 µM.
In the case of `CS(=O)(=O)c1ccc(-c2cc3c(cc2C(=O)c2ccccc2)OCO3)cc1`, the inhibition is 65%.

Compound `Cc1ccc(Cc2cc3c(cc2-c2ccc(S(C)(=O)=O)cc2)OCO3)cc1` returned an inhibition of 10%.

`CS(=O)(=O)c1ccc(-c2cc3c(cc2Cc2cccnc2)OCO3)cc1` displayed an inhibition of 15%.

Consider `Cc1cccc(C(=O)c2cc3c(cc2-c2ccc(S(C)(=O)=O)cc2)OCO3)c1`, for which the inhibition is 85%.

Take `CS(=O)(=O)c1ccc(-c2cc3c(cc2Cc2cc(F)cc(F)c2)OCO3)cc1`: the inhibition amounted to 40%.

A further test has the same target. As to conditions: at 1 µM.
The compound `CS(=O)(=O)c1ccc(C2=C(c3ccccc3)C(=O)OC2)cc1` gave an inhibition of 40%.

The compound `CS(=O)(=O)c1ccc(-c2cc3c(cc2C=C2CCCC2)OCO3)cc1` yielded an inhibition of 65%.

`CS(=O)(=O)c1ccc(-c2cc3c(cc2CC2CCCCC2)OCO3)cc1` displayed an inhibition of 100%.

Take `NS(=O)(=O)c1ccc(-c2cc3c(cc2Cc2ccccc2)OCO3)cc1`: the inhibition is 85%.

`CS(=O)(=O)c1ccc(-c2cc3c(cc2C(=O)c2ccccc2)OCO3)cc1` returned an inhibition of 10%.

`Cc1ccc(Cc2cc3c(cc2-c2ccc(S(C)(=O)=O)cc2)OCO3)cc1` registered an inhibition of 50%.

With `CS(=O)(=O)c1ccc(-c2cc3c(cc2Cc2cccnc2)OCO3)cc1`, the inhibition was found to be 0%.

With `Cc1cccc(C(=O)c2cc3c(cc2-c2ccc(S(C)(=O)=O)cc2)OCO3)c1`, the inhibition is 10%.

Turning to `CS(=O)(=O)c1ccc(-c2cc3c(cc2CN2CCCCC2=O)OCO3)cc1`, the inhibition came to 20%.

Regarding `CS(=O)(=O)c1ccc(-c2cc3c(cc2Cc2cc(F)cc(F)c2)OCO3)cc1`, the inhibition was found to be 90%.

`CS(=O)(=O)c1ccc(-c2cc3c(cc2C(=O)c2cnccc2Br)OCO3)cc1` gave an inhibition of 10%.

Compound `CS(=O)(=O)c1ccc(-c2cc3c(cc2CC2CCCC2)OCO3)cc1` returned an inhibition of 40%.

The next test addresses T4, Prostaglandin G/H synthase 1 (Ovis aries) (UniProt P05979).
T4 sequence (whole entry): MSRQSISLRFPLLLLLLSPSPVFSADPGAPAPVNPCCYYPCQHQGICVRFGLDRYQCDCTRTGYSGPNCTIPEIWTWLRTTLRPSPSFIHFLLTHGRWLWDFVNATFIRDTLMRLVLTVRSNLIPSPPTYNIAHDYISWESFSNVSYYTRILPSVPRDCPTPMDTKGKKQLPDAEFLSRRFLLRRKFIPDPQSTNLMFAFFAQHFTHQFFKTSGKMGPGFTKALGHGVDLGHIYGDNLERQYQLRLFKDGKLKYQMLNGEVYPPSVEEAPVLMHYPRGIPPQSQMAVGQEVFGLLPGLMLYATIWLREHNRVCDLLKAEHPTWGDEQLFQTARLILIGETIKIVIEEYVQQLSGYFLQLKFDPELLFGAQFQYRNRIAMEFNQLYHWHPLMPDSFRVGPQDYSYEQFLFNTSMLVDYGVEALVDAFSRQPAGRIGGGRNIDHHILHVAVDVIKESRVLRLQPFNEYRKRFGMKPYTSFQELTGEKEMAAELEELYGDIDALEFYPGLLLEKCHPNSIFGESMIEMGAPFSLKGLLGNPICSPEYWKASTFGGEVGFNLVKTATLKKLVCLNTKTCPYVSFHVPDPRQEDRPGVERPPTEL
Description: Compound was tested for in vitro inhibition of recombinant ovine Prostaglandin G/H synthase 1 (COX-1) at a concentration of 100 uM.
Conditions: not given
The essentials: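 Supplied recombinant ovine COX-1 (5 units) preincubated 2 min at 25 °C in 0.1 M Tris-HCl pH 8.0 with 5 mM EDTA, 2 mM phenol and heme; compound or DMSO added, 20 min at 25 °C; started with 10 mM arachidonic acid stock, 2 min at 37 °C; stopped with HCl, SnCl2 reduction; prostaglandins by EIA; percent inhibition versus solvent control.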
Take `CS(=O)(=O)c1ccc(-c2cc3c(cc2C=C2CCCC2)OCO3)cc1`: the inhibition turned out to be 80%.

Regarding `Cc1ccc(Cc2cc3c(cc2-c2ccc(S(C)(=O)=O)cc2)OCO3)cc1`, the inhibition is 25%.

Regarding `Cc1cccc(C(=O)c2cc3c(cc2-c2ccc(S(C)(=O)=O)cc2)OCO3)c1`, the inhibition worked out at 0%.

Take `CS(=O)(=O)c1ccc(-c2cc3c(cc2Cc2cc(F)cc(F)c2)OCO3)cc1`: the inhibition is 15%.

For the compound `CS(=O)(=O)c1ccc(-c2cc3c(cc2C(=O)c2cnccc2Br)OCO3)cc1`, the inhibition amounted to 40%.

In the case of `CS(=O)(=O)c1ccc(-c2cc3c(cc2CC2CCCC2)OCO3)cc1`, the inhibition was found to be 20%.

Another test concerns the target T1, Prostaglandin G/H synthase 1. Description: Compound was tested for the inhibition of human Prostaglandin G/H synthase 1 (COX-1) in human whole blood. The class given is tissue-based.
Conditions: not given
In the case of `NS(=O)(=O)c1ccc(-c2cc3c(cc2Cc2ccccc2)OCO3)cc1`, it took 60 µM to reach half-maximal inhibition (IC50).

The next test shares this target. As to conditions: at 100 µM.
`CS(=O)(=O)c1ccc(C2=C(c3ccccc3)C(=O)OC2)cc1` came in with an inhibition of 0%.

In the case of `CS(=O)(=O)c1ccc(-c2cc3c(cc2CC2CCCCC2)OCO3)cc1`, the inhibition stood at 0%.

With `NS(=O)(=O)c1ccc(-c2cc3c(cc2Cc2ccccc2)OCO3)cc1`, the inhibition was determined as 90%.

Turning to `CS(=O)(=O)c1ccc(-c2cc3c(cc2C(=O)c2ccccc2)OCO3)cc1`, the inhibition turned out to be 0%.

`CS(=O)(=O)c1ccc(-c2cc3c(cc2Cc2cccnc2)OCO3)cc1` showed an inhibition of 30%.

For the compound `CS(=O)(=O)c1ccc(-c2cc3c(cc2CN2CCCCC2=O)OCO3)cc1`, the inhibition stood at 70%.

The target is the same in another test. Description: In vitro average percent Inhibition of Prostaglandin G/H synthase 1 (COX-1) at a concentration of 100 uM determined in human whole blood by human whole blood (HWB) assay. In kind it is tissue-based.
Conditions: not given
`NS(=O)(=O)c1ccc(-c2cc3c(cc2Cc2ccccc2)OCO3)cc1` yielded an inhibition of 90%.

Values taken from ChEMBL document CHEMBL1145927 (J Med Chem, 2003).
